Data: the EternaBench riboswitch data

Columns and labels:
[1] = tested on: MS2 coat protein; test: apparent Kd, MS2 coat protein; higher = weaker binding; RNA-MaP array
Summary of the method: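 Apparent Kd was taken as the median of binding curves fitted cluster by cluster. The designed RNAs were made by transcription of sequenced DNA templates on an Illumina sequencing chip and exposed to fluorescently labeled MS2 coat protein (1.5 nM to 3 μM) at room temperature, with or without input ligand, for 0.8–1.5 h at the lowest and 10–20 min at the highest concentrations. Any design measured on fewer than 10 clusters was left out.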

[2] = tested on: MS2 coat protein; test: apparent Kd, MS2 coat protein; higher = weaker binding; RNA-MaP array; FMN 200 µM where present
Summary of the method: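 Stalled E. coli RNA polymerase transcribed the designs on Illumina sequencing-chip clusters. SNAP-549-labelled MS2 coat protein was titrated from 0.7 or 1.5 nM, doubling to 3 µM, without and then with constant ligand, in 100 mM Tris-HCl pH 7.5, 80 mM KCl, 4 mM MgCl2, BSA, DTT, yeast tRNA and Tween-20. Per-cluster binding curves were fitted to green signal normalised to red-channel RNA signal and control-cluster median Fmax. The apparent Kd is the median of the filtered fits.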

[3] = designed as: OFF switch for flavin mononucleotide, no ligand
[4] = ligand present: flavin mononucleotide, designed as: OFF switch for flavin mononucleotide
[5] = designed as: ON switch for flavin mononucleotide, no ligand
[6] = ligand present: flavin mononucleotide, designed as: ON switch for flavin mononucleotide

ACUGCGCACGGGCUCCACAUGAGGAUCACCCAUGUUGAACUGAGAAGGGAAAGAAGAAACUACAUUCAGGAUAUCAUUUCACCA
apparent Kd [1, 3]: 44.5 nM
apparent Kd [1, 4]: 46.6 nM

GCUGAUAUCAAGAAGGCGAUCAGGGAAUAAGAGACAUGAGGAUCACCCAUGUACGCCAUUUGUAUCGAGGAUAUUGAAAAUAGG
apparent Kd [1, 5]: 24.4 nM
apparent Kd [1, 6]: 7.42 nM

GUGAUGCAGCAGAAGGGAUCGCUAAGGUUGUAAUCAGGAUAUGCAGUCGCUAGGGCGCCUCGACAUGAGGAUCACCCAUGUUUG
apparent Kd [1, 3]: 52.7 nM
apparent Kd [1, 4]: 61.7 nM

ACGCGUUCACAGAAGGCCUACAAAAUUACAUUAGGAGGAUAUGUUACAUGAGGAUCACCCAUGUCAUGGCUGUGUCUCGGUAUC
apparent Kd [1, 3]: 30.8 nM
apparent Kd [1, 4]: 41.4 nM

UCAUUGAGAGUCAUCCAGCGUUAAUGGGAUACCAGAGUUCUUUUACUCCCUUGGCAGCCCGGAACAUGAGGAUCACCCAUGUCUG
apparent Kd ([1]; designed as: OFF switch for theophylline, no ligand): 34.9 nM
apparent Kd ([1]; ligand present: theophylline, designed as: OFF switch for theophylline): 80.8 nM

CGAUUACAUGAGGAUCACCCAUGUCAGGAUAUAAUUUGCACAGCCGGGCAGGCCGUGGUUAGAAGGGACGUACA
apparent Kd [1, 3]: 9.09 nM
apparent Kd [1, 4]: 8.75 nM

UUACUACAUGAGGAUCACCCAUGUGAAAAUUAAACGAAAAGUUAGGAUAUGAAUGGAAAUGCACCUCAGAAGGAACGCGACAAG
apparent Kd [1, 5]: 18.4 nM
apparent Kd [1, 6]: 16.9 nM

ACAUGAGGAUCACCCAUGUAAACAAGGUUGGAGACCCGCAAUGAGGAUAUCAUAAAGAAACCCAAUGAGAAGGCAUGAUCACAA
apparent Kd [1, 5]: 22.3 nM
apparent Kd [1, 6]: 17.2 nM

GCAUUAACAAAGGAUAUGCAUUUCGUCAAUGUAGCAGAAGGUUGUACAUGAGGAUCACCCAUGUGUGAUCGAAC
apparent Kd [1, 3]: 26 nM
apparent Kd [1, 4]: 56.6 nM

AAGGAGGAGCAAGGAUAUCAGUGUAUACGCCACAUGAGGAUCACCCAUGUCCGGAGCGAGAUUCCUGAGAAGGUGCCGCCUAGC
apparent Kd [1, 5]: 7.25 nM
apparent Kd [1, 6]: 6.47 nM

AAAGGUUGAGGAUAUCAUCCUCCAAACAUGAGGAUCACCCAUGUUGAUCUUCACGUACGAUGAGAAGGCAACACCU
apparent Kd [1, 3]: 585 nM
apparent Kd [1, 4]: 683 nM

CAUCAGGGAUCAGGAUAUACAAUGGGUACAUGAGGAUCACCCAUGUAGACGCCAACACUGUCAUUGUAGAAGGGAUUGAGCGAA
apparent Kd [1, 5]: 55.1 nM
apparent Kd [1, 6]: 29.8 nM

GACAUGGGACAGAAGGCGCGUCACAUUUUUAUGCGAGGAUAUGUCACUACAUGAGGAUCACCCAUGUGAGUUGGGAUCUCGAAA
apparent Kd [1, 3]: 26.5 nM
apparent Kd [1, 4]: 64.1 nM

UCCAUACGGUAGGAUAUAUGUACCCAGAAGGGCAUAGAAGGACCCACAUGAGGAUCACCCAUGUUCCUUUGGUG
apparent Kd [1, 3]: 24.4 nM
apparent Kd [1, 4]: 30.5 nM

ACAUAUUCCAGAGGAUAUUGUGGUAUCCAGUUAAGGAGAUCUUACAUGAGGAUCACCCAUGUGGACAAGAAGGCUGAACGCUCC
apparent Kd [1, 5]: 21.6 nM
apparent Kd [1, 6]: 14.7 nM

GCUAAUCCAGGAGGAUAUAGGUUCUUUUCUACACAUGAGGAUCACCCAUGUGCAUCCCGGCGUACCUAGAAGGCCUGUCUAAAA
apparent Kd [1, 5]: 25.9 nM
apparent Kd [1, 6]: 15.5 nM

CGCUACGUUUCGUAGCAGCUAGGUGAGGAUAUUCAAUUUUUCACAUGAGGAUCACCCAUGUAUGUGAAGAAGGCGCCUAGAAAG
apparent Kd [2, 5]: 11.8 nM
apparent Kd [2, 6]: 5.64 nM

AGAGUGUCAGGAUAUCCUGCUGUGCGGAAUCUGUAUUCACGGGAGAAGGGACAUGAGGAUCACCCAUGUUUGAG
apparent Kd [2, 3]: 18.9 nM
apparent Kd [2, 4]: 28.1 nM

CUGCCGUAGGAGAAGGACGGCGGGUUAUUUUUGUACAUGAGGAUCACCCAUGUAGGAUAUCCUACGUCAGGCGACCUACUACAG
apparent Kd [2, 3]: 33 nM
apparent Kd [2, 4]: 34.5 nM

UACAUGUAAGGAUAUGUAAAAUCAAAACAAGAACGAUAAAGACAGAAGGUACAUGAGGAUCACCCAUGUGUCCC
apparent Kd [2, 3]: 20.5 nM
apparent Kd [2, 4]: 21.4 nM

GCUGCGCGAGGAUAUGCGGUUUGUGCUUUGGCCCGUGGCGUACAUGAGGAUCACCCAUGUAGAAGGCGUGUGGG
apparent Kd [2, 3]: 21.4 nM
apparent Kd [2, 4]: 21.7 nM

GAAGCACAUGAGGAUCACCCAUGUGAGGAUAUCCGUCUGGUCCGGCCGGGCCAGUACCGGAGAAGGCGCGUCGA
apparent Kd [2, 3]: 34.7 nM
apparent Kd [2, 4]: 29.7 nM

GUCUUUAAGGUAGGAUAUAGUAUGAUGGUUUAAUUAGAAGGAUCUCACAUGAGGAUCACCCAUGUAAUAGGAUUACCCAUGUAU
apparent Kd [2, 3]: 60.9 nM
apparent Kd [2, 4]: 43.4 nM

UUUUUCUCAGGAUAUACAUGAGGAUCACCCAUGUAUAUUAGUGAUAAUACAUGGGAAUGUAGAAGGGAGCUCAU
apparent Kd [2, 3]: 164 nM
apparent Kd [2, 4]: 123 nM

AAUGUUUGAUUCCACUUACACAUGAGGAUCACCCAUGUUAUCGAGGAUAUGCAUUAGAGUGUUUAGCAGAAGGCGAUGUAAUUG
apparent Kd [2, 3]: 8.46 nM
apparent Kd [2, 4]: 25 nM

AACGCGUCAGGAUAUAGCGAAACUUAGGUAGUACAACCAUACUAGAAGGGACAUGAGGAUCACCCAUGUGGGUA
apparent Kd [2, 3]: 209 nM
apparent Kd [2, 4]: 104 nM

AAGAAGUCAGGAUAUGCUGCUCGUCACUUGCGUGAUGAGUAGCAGAAGGGACAUGAGGAUCACCCAUGUAAAGA
apparent Kd [2, 3]: 32.5 nM
apparent Kd [2, 4]: 67.4 nM

GAACGUGACAUGAGGAUCACCCAUGUUGCCUGAGCCAGGUCGUAGGAUAUCCUGAUGAUUAAUUUGGAGAAGGGCGACUGGGAA
apparent Kd [2, 5]: 34.4 nM
apparent Kd [2, 6]: 14.3 nM

GUAGGCGACCAGAAGGGUGACAUGAGGAUCACCCAUGUAGAUGUGUUCCCGCUUGGGAGCCGUCCACAGGAUAUGGUUGCUUAG
apparent Kd [2, 5]: 66.5 nM
apparent Kd [2, 6]: 42.5 nM

AAGUAGAUCCGAGGAUAUACAAGGCGGAAACGCUACAUGAGGAUCACCCAUGUAGAAGGCGGAUCUACAGGUACUAAAGUACCA
apparent Kd [2, 3]: 5.84 nM
apparent Kd [2, 4]: 10.5 nM

GGUACCAUCACAGGAUAUGCUUUUCUUUGGGAAGCAGAAGGGUGUAACAUGAGGAUCACCCAUGUGGUGCCAGGGCGCGAGCCC
apparent Kd [2, 5]: 205 nM
apparent Kd [2, 6]: 15.4 nM

AAAAAAAAAACGCAGGAUAUCCAAAAAAAAACAUGAGGAUCACCCAUGUAAAAAAAAAAAAAAUGGGAGAAGGGUGAAAAAAAAAA
apparent Kd [2, 5]: 114 nM
apparent Kd [2, 6]: 51 nM

UGGUAACAUGAGGAUCACCCAUGUCAAGAGAAUCAAGGAUAUGGUAAGUAAUAAGAGAAUCUAGAAGGUGAAGUUG
apparent Kd [2, 5]: 96.2 nM
apparent Kd [2, 6]: 69.1 nM

AAUCUGUCGGUAGGAUAUCAGUUAGGAGAGCCGACAUGAGGAUCACCCAUGUACAGAAUCAAGGGUGAGAAGGACCGGGUAGUA
apparent Kd [2, 5]: 114 nM
apparent Kd [2, 6]: 111 nM

GCUGCAUAGGCAGGAUAUGCAAAAGCAGAUGCAAAGCAUUUGUAAAACACAUGAGGAUCACCCAUGUAGAAGGGCCUGUGCAGU
apparent Kd [2, 3]: 21.8 nM
apparent Kd [2, 4]: 21.5 nM

CCGAUGGUAUACUAGGAUAUGGGCGCCCUUACAUGAGGAUCACCCAUGUUUACACAAAUCCGCGGCCAGAAGGAGUUCAUGGGAG
apparent Kd [2, 5]: 184 nM
apparent Kd [2, 6]: 133 nM

CAGUCUACAGGAUAUACAUGAGGAUCACCCAUGUGUUUUCACUUUCAGUAGUCUAUAUGUAGAAGGGUAGACUG
apparent Kd [2, 3]: 24.8 nM
apparent Kd [2, 4]: 90.1 nM

GUGAAGUAAGGAUAUACAUGAGGAUCACCCAUGUGGAGGAAGGUGAUGGGAGUAGGUAGUAGAAGGUACGAGGA
apparent Kd [2, 3]: 140 nM
apparent Kd [2, 4]: 128 nM

GGAUUGGACAGAGGAUAUACGUGCUAGAGAUACUAGCAAAAUUUCCUCACAUGAGGAUCACCCAUGUAGAAGGCUGUCCUAUCG
apparent Kd [2, 3]: 15.6 nM
apparent Kd [2, 4]: 378 nM

UCACGGGAUUGAGGAUAUAUAUUAAUUUUUACAAUAGAAGGCAAAUUGUUAGUUUUUUCACUUUACAUGAGGAUCACCCAUGUU
apparent Kd [2, 3]: 26.2 nM
apparent Kd [2, 4]: 24 nM

GAUUGAGAGCAGGAUAUCUUAGAAAUGUAUUAAAGAGAAGGGCUCACAUGAGGAUCACCCAUGUGGUCCUAGAU
apparent Kd [2, 3]: 20.2 nM
apparent Kd [2, 4]: 175 nM

CGAUAGGACAGAGGAUAUACACAUGAGGAUCACCCAUGUAAUUACAAUUCUUGUGGUUCUUCCAUGUAGAAGGCUGUCCUAUCG
apparent Kd [2, 3]: 113 nM
apparent Kd [2, 4]: 335 nM
